Reference: article PMC4990137 (ACS chemical biology, 2016)

Tests used:
LTBP1 [1] = target: T1, LTBP1 (Rhodnius prolixus, UniProt Q7YT09); experiment: isothermal titration calorimetry, single-site fit; assay type: binding
T1 sequence (Q7YT09 18-173): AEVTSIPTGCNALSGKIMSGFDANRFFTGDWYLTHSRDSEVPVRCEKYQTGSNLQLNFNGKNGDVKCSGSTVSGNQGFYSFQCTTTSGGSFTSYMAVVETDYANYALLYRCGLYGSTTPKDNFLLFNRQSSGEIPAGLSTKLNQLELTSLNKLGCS

LTBP1 [2] = target: T2, LTBP1 (Rhodnius prolixus, UniProt Q7YT09, Y131A); experiment: isothermal titration calorimetry, single-site fit; assay type: binding
T2 sequence (Q7YT09 18-173 Y131A): T1 sequence (Q7YT09 18-173)
Method in brief: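 Titrated by ITC at 30 °C in 20 mM Tris HCl, pH 7.5, 150 mM NaCl, with 2 µM protein in the cell and 10 µL injections of ligand. Eicosanoid ligand solutions were prepared by removing ethanol and sonicating with buffer. Injection enthalpies were fitted to a single-site binding model.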

| Kd (LTBP1 [1]) [nM] | SMILES | Kd (LTBP1 [2]) [nM] |
| --- | --- | --- |
| 238 | CCCCC/C=C\C[C@@H](O)/C=C/C=C/C=C\[C@@H](O)CCCC(=O)O [LTB4] |  |
|  | CCCCC/C=C\C\C=C/C=C/C=C/[C@@H](SC[C@H](NC(=O)CC[C@H](N)C(=O)O)C(=O)NCC(=O)O)[C@@H](O)CCCC(=O)O [LTC4] | 47.6 |
|  | CCCCC/C=C\C\C=C/C=C/C=C/[C@@H](SC[C@H](N)C(=O)NCC(=O)O)[C@@H](O)CCCC(=O)O [LTD4] | 47.6 |
| 2.13 | CCCCC/C=C\C\C=C/C=C/C=C/[C@@H](SC[C@H](N)C(=O)O)[C@@H](O)CCCC(=O)O [LTE4] |  |
